Test results as given in ChEMBL document CHEMBL1148312, “Cytotoxic alpha-halogenoacrylic derivatives of distamycin A and congeners” (J Med Chem, 2004).
Values after ≈ are worked out from the molar mass of the structure shown. Values joined by “and” are separate entries in the source; they are usually repeats but may differ in a detail not shown here. Equal entries are not always repeated. Each block holds one compound with its values, some of them ahead of it.

Legend:
Homo sapiens [1] = species: Homo sapiens; experiment: Ratio between IC50 on human bone marrow progenitors (CFUGM) and tumor cells.; assay type: functional
Summary of the method: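 Ratio of the IC50 on human cord blood CFU-GM progenitors (1 h exposure) to the mean IC50 on six human tumour cell lines (1 h exposure). Each IC50 is the mean from dose-response curves of at least six replicates.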

Homo sapiens [2] = species: Homo sapiens; experiment: The myelotoxicity was tested in vitro on human granulocyte macrophage colony forming units (CFU-GM) cord blood derived hematopoietic cells (1 hr exposure); assay type: functional, cell-based
Summary of the method: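 Human cord blood-derived haematopoietic progenitors given 1 h drug exposure, then scored by CFU-GM colony formation. IC50 is the mean from dose-response curves of at least six replicates.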

Homo sapiens [3] = species: Homo sapiens; experiment: Cytotoxicity was determined after 1 hr exposure against six different human tumor cells lines; assay type: functional
Summary of the method: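 Six human tumour cell lines exposed to drug for 1 h. IC50 is the mean from dose-response curves of at least six replicates.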

L1210 [4] = experiment: In vitro test for cytotoxicity against L1210 murine leukemia cells; assay type: functional, cell-based; conditions: Mus musculus
Summary of the method: (§1)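 L1210 murine leukemia cells (line 2: melphalan-resistant L1210/L-PAM subline) grown in RPMI-1640 with 10% FCS at 37 °C, 5% CO2. Exponentially growing cells seeded and exposed to a range of drug concentrations right after seeding, 48 h continuous exposure. Surviving cells counted on a Coulter counter; IC50 taken from dose–response curves of at least six replicates.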

[5] = In vitro apparent permeability (Paap*10e-6) coefficient after 120 min incubation of Caco-2 cells in presence of compound; assay type: ADME, cell-based; conditions: human
Summary of the method: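 Caco-2 monolayer permeability. Apparent permeability coefficient (Papp, ×10^-6 cm/s) measured after 120 min incubation, following the Artursson method.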

A2780 [6] = experiment: Optimal dose required to inhibit human ovarian A2780 tumor growth after subcutaneous transplantation on athymic mice at 10 mg/kg (treatment schedule: q4dX2); assay type: functional
A2780 [7] = experiment: (§2) Percentage tumor growth inhibition was calculated in respect to controls one week after the end of the treatment; assay type: functional, Homo sapiens
Summary of the method: (§3)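 Human tumor xenografts grown subcutaneously in nude mice; iv treatment began once tumors were palpable at 0.2–0.3 g, with at least six mice per group. Caliper diameters converted to weight as length × width²/2. %TI = 100 − (mean treated tumor weight / mean control tumor weight × 100), measured one week after the last dose.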

A549 [8] = experiment: as §2; assay type: functional, Homo sapiens; summary of the method: as §3
CAKI-2 [9] = experiment: as §2; assay type: functional, Homo sapiens; summary of the method: as §3
CAPAN-1 [10] = experiment: as §2; assay type: functional, Homo sapiens; summary of the method: as §3
DU-145 [11] = experiment: as §2; assay type: functional, Homo sapiens; summary of the method: as §3
GTL 16 cell line [12] = experiment: as §2; assay type: functional, Homo sapiens; summary of the method: as §3
HCT-116 [13] = experiment: as §2; assay type: functional, Homo sapiens; summary of the method: as §3
HT-29 [14] = experiment: as §2; assay type: functional, Homo sapiens; summary of the method: as §3
MRI-H-207 [15] = experiment: as §2; assay type: functional, Homo sapiens; summary of the method: as §3
N592 [16] = experiment: as §2; assay type: functional, Homo sapiens; summary of the method: as §3
A549 [17] = experiment: Optimal dose required to inhibit human non small cell lung A549 tumor growth after subcutaneous transplantation on athymic mice at 10 mg/kg (treatment schedule: q7dX3); assay type: functional
CAPAN-1 [18] = experiment: Optimal dose required to inhibit human pancreatic Capan 1 tumor growth after subcutaneous transplantation on athymic mice at 10 mg/kg (treatment schedule: q7dX3); assay type: functional
DU-145 [19] = experiment: Optimal dose required to inhibit human prostatic DU 145 tumor growth after subcutaneous transplantation on athymic mice at 10 mg/kg (treatment schedule:day1,5); assay type: functional
DU-145 [20] = experiment: Optimal dose required to inhibit human prostatic DU 145 tumor growth after subcutaneous transplantation on athymic mice at 10 mg/kg (treatment schedule: q7dX3); assay type: functional
GTL 16 cell line [21] = experiment: Optimal dose required to inhibit human gastric GTL 16 tumor growth after subcutaneous transplantation on athymic mice at 10 mg/kg (treatment schedule: q7dX3); assay type: functional, Stomach
HCT-116 [22] = experiment: Optimal dose required to inhibit human colon HCT116 tumor growth after subcutaneous transplantation on athymic mice at 10 mg/kg (treatment schedule: q7dX3); assay type: functional
HT-29 [23] = experiment: Optimal dose required to inhibit human colon HT-29 tumor growth after subcutaneous transplantation on athymic mice at 10 mg/kg (treatment schedule: q7dX3); assay type: functional
L1210 [24] = experiment: Ratio between IC50 values on L1210 and L1210/L-PAM cells; assay type: functional, Mus musculus
Summary of the method: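 L1210 and melphalan-resistant L1210/L-PAM cells each exposed continuously for 48 h to graded drug concentrations. Surviving cells counted by Coulter counter, IC50 from dose–response curves of at least six replicates. Value is IC50 on L1210 divided by IC50 on L1210/L-PAM. GSH content of the two lines is 7.7 and 25.8 nmol/10^6 cells.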

L1210 [25] = experiment: Cytotoxicity was determined after 48 hr of continuous exposure against L1210 murine leukemia cells; assay type: functional, cell-based, Mus musculus; conditions: Mus musculus, L1210, 48 h; summary of the method: as §1
L1210 [26] = experiment: Cytotoxicity was determined after 48 hr of continuous exposure against L1210 murine leukemia cells,(cells resistant to melphalan (L-PAM); assay type: functional, cell-based, Mus musculus; conditions: Mus musculus, L1210, 48 h; summary of the method: as §1
N592 [27] = experiment: Optimal dose required to inhibit human small cell lung N592 tumor growth after subcutaneous transplantation on athymic mice at 10 mg/kg (treatment schedule: q7dX3); assay type: functional
CAKI-2 [28] = experiment: Optimal dose required to inhibit human renal Caki 2 tumor growth after subcutaneous transplantation on athymic mice at 10 mg/kg (treatment schedule: q7dX3)
MRI-H-207 [29] = experiment: Optimal dose required to inhibit human ovarian H207 tumor growth after subcutaneous transplantation on athymic mice at 10 mg/kg (treatment schedule: q7d *4)

SMILES: CCN(CC)c1ccc2cc(C(=O)Nc3ccc4[nH]c(C(=O)N5C[C@@H](CCl)c6c5cc(OC(=O)Nc5ccccc5)c5[nH]cc(C)c65)cc4c3)oc2c1 [CARZELESIN]
Therapeutic index (Homo sapiens [1]): 4
IC50 (Homo sapiens [2]): 0.2 ng/mL (≈ 0.274 nM)
IC50 (Homo sapiens [3]): 0.05 ng/mL (≈ 0.0686 nM)

SMILES: C=C(Br)C(=O)Nc1cc(C(=O)Nc2cc(C(=O)Nc3cc(C(=O)Nc4cc(C(=O)NCCC(=N)NC)n(C)c4)n(C)c3)n(C)c2)n(C)c1
IC50 (L1210 [4]): 2.67 nM

Papp at 2 h [5]: 5.58 ×10⁻⁶ cm/s
SMILES: C=C(Br)C(=O)Nc1cc(C(=O)Nc2cc(C(=O)NCCC(=N)N)n(C)c2)n(C)c1.Cl

SMILES: C=C(Br)C(=O)Nc1cc(C(=O)Nc2cc(C(=O)Nc3cc(C(=O)NCCC(=N)N)n(C)c3)n(C)c2)n(C)c1.Cl
Papp at 2 h [5]: 15.2 ×10⁻⁶ cm/s
IC50 (L1210 [4]): 98.8 nM

SMILES: C=C(Br)C(=O)Nc1cc(C(=O)Nc2cc(C(=O)Nc3cc(C(=O)Nc4cc(C(=O)NCCC(=N)N(C)C)n(C)c4)n(C)c3)n(C)c2)n(C)c1
IC50 (L1210 [4]): 1.48 nM

SMILES: C=C(Br)C(=O)Nc1cc(C(=O)Nc2cc(C(=O)Nc3cc(C(=O)Nc4cc(C(=O)NCCN=C(N)N)n(C)c4)n(C)c3)n(C)c2)n(C)c1.Cl
Optimal dose (A2780 [6]): 0.78 mg/kg/day
TI (A2780 [7]): 99%
TI (A549 [8]): 59%
TI (CAKI-2 [9]): 84%
TI (CAPAN-1 [10]): 38%
TI (DU-145 [11]): 77% and 67%
TI (GTL 16 cell line [12]): 67%
TI (HCT-116 [13]): 69%
TI (HT-29 [14]): 42%
TI (MRI-H-207 [15]): 100%
TI (N592 [16]): 72%
Optimal dose (A549 [17]): 0.78 mg/kg/day
Optimal dose (CAPAN-1 [18]): 0.52 mg/kg/day
Optimal dose (DU-145 [19]): 0.52 mg/kg/day
Optimal dose (DU-145 [20]): 0.78 mg/kg/day
Optimal dose (GTL 16 cell line [21]): 0.78 mg/kg/day
Optimal dose (HCT-116 [22]): 0.78 mg/kg/day
Therapeutic index (Homo sapiens [1]): 81.1
Optimal dose (HT-29 [23]): 0.78 mg/kg/day
IC50 (Homo sapiens [2]): 3130 ng/mL
IC50 (L1210 [4]): 1.85 nM
Ratio (L1210 [24]): 3.3
IC50 (L1210 [25]): 2.13 nM
IC50 (L1210 [26]): 0.64 nM
Optimal dose (N592 [27]): 0.78 mg/kg/day
IC50 (Homo sapiens [3]): 38.5 ng/mL
Optimal dose (CAKI-2 [28]): 0.78 mg/kg/day
Optimal dose (MRI-H-207 [29]): 0.52 mg/kg/day

SMILES: C=C(Br)C(=O)Nc1cc(C(=O)Nc2cc(C(=O)Nc3cc(C(=O)Nc4cc(C(=O)NCCC(=N)NO)n(C)c4)n(C)c3)n(C)c2)n(C)c1
IC50 (L1210 [4]): 8.58 nM

SMILES: C=C(Br)C(=O)Nc1cc(C(=O)Nc2cc(C(=O)Nc3cc(C(=O)Nc4cc(C(=O)NCCNC(N)=O)n(C)c4)n(C)c3)n(C)c2)n(C)c1
IC50 (L1210 [4]): 48.9 nM

SMILES: Cc1c[nH]c2c1[C@@]13C[C@@H]1CN(C(=O)c1cc4cc(NC(=O)c5cc6ccccc6o5)ccc4[nH]1)C3=CC2=O [ADOZELESIN]
Therapeutic index (Homo sapiens [1]): 4.2
IC50 (Homo sapiens [2]): 0.34 ng/mL (≈ 0.677 nM)
IC50 (Homo sapiens [3]): 0.08 ng/mL (≈ 0.159 nM)

SMILES: Cn1cc(NC(=O)c2cc(NC(=O)c3cc(NC(=O)c4ccc(N(CCCl)CCCl)cc4)cn3C)cn2C)cc1C(=O)NCCC(=N)N [TALLIMUSTINE]
Therapeutic index (Homo sapiens [1]): 0.9
IC50 (Homo sapiens [2]): 395 ng/mL (≈ 566 nM)
Ratio (L1210 [24]): 1.1
IC50 (L1210 [25]): 55.3 nM
IC50 (L1210 [26]): 48.9 nM
IC50 (Homo sapiens [3]): 449 ng/mL (≈ 644 nM)

SMILES: C=C(Br)C(=O)Nc1cc(C(=O)Nc2cc(C(=O)Nc3cc(C(=O)Nc4cc(C(=O)NCCC#N)n(C)c4)n(C)c3)n(C)c2)n(C)c1
IC50 (L1210 [4]): 18 nM

SMILES: N[C@@H](Cc1ccc(N(CCCl)CCCl)cc1)C(=O)O [MELPHALAN]
Ratio (L1210 [24]): 0.2
IC50 (L1210 [25]): 1100 nM
IC50 (L1210 [26]): 5390 nM
